Data: ChEMBL document CHEMBL1152716, “Stereoselective synthesis of bioactive isosteviol derivatives as alpha-glucosidase inhibitors” (Bioorg Med Chem, 2009)

Assay: Inhibition of yeast alpha glucosidase after 30 mins
Parameters: species or system Saccharomyces cerevisiae
Summary of the method: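 Baker's yeast α-glucosidase (0.04 U/mL) preincubated 30 min with inhibitor in 0.067 M K2HPO4/KH2PO4 buffer, pH 6.8, at 37 °C; inhibitor and substrate dissolved in DMSO, final DMSO 10%. Reaction started with 0.5 mM substrate, run 5 min at 37 °C, quenched with 0.1 M Na2CO3 (pH 9.8). Absorbance at 405 nm read immediately as hydrolysis rate; triplicate.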

Row | IC50 | SMILES
1 | 143 µM | CCOC(=O)[C@]1(C)CCC[C@@]2(C)[C@@H]3CC[C@@]4(C)C[C@]3(CC[C@@H]21)[C@H](CO)C4=O
2 | > 200 µM | CCOC(=O)[C@]1(C)CCC[C@@]2(C)[C@@H]3CC[C@@]4(C)C[C@]3(CC[C@@H]21)CC4=O
3 | 139 µM | C[C@@]12CC[C@@H]3[C@@](CC[C@H]4[C@@]3(C)CCC[C@@]4(C)C(=O)O)(CC(=O)O1)C2
4 | 68.2 µM | CCOC(=O)[C@]1(C)CCC[C@@]2(C)[C@@H]3CC[C@@]4(C)C[C@]3(CC[C@@H]21)c1c4[nH]c2ccccc12
5 | 116 µM | CC(C)CCOC(=O)[C@]1(C)CCC[C@@]2(C)[C@@H]3CC[C@@]4(C)C[C@]3(CC[C@@H]21)[C@H](CO)[C@H]4O
6 | 88.9 µM | CCOC(=O)[C@]1(C)CCC[C@@]2(C)[C@@H]3CC[C@@]4(C)C[C@]3(CC[C@@H]21)C/C4=N\O
7 | 72.4 µM | CCOC(=O)[C@]1(C)CCC[C@@]2(C)[C@@H]3CC[C@@]4(C)C[C@]3(CC[C@@H]21)CC(=O)N4
8 | 91.2 µM | CCOC(=O)[C@]1(C)CCC[C@@]2(C)[C@@H]3CC[C@@]4(C)C[C@]3(CC[C@@H]21)C[C@@H]4N
9 | 143 µM | C=CCOC(=O)[C@]1(C)CCC[C@@]2(C)[C@@H]3CC[C@@]4(C)C[C@]3(CC[C@@H]21)[C@H](CO)[C@H]4O
10 | 102 µM | CC(C)COC(=O)[C@]1(C)CCC[C@@]2(C)[C@@H]3CC[C@@]4(C)C[C@]3(CC[C@@H]21)[C@H](CO)[C@H]4O
11 | 156 µM | C[C@@]12CC[C@@H]3[C@@](CC[C@H]4[C@@]3(C)CCC[C@@]4(C)C(=O)O)(C[C@H]1O)C2
12 | 87.2 µM | CCCCOC(=O)[C@]1(C)CCC[C@@]2(C)[C@@H]3CC[C@@]4(C)C[C@]3(CC[C@@H]21)[C@H](CO)[C@H]4O
13 | > 200 µM | CCOC(=O)[C@]1(C)CCC[C@@]2(C)[C@@H]3CC[C@@]4(C)C[C@]3(CC[C@@H]21)[C@H](COC(=O)c1ccccc1)C4=O
14 | 118 µM | CCOC(=O)[C@]1(C)CCC[C@@]2(C)[C@@H]3CC[C@@]4(C)C[C@]3(CC[C@@H]21)CC(=O)O4
15 | 92.1 µM | C[C@@]12CC[C@@H]3[C@@](CC[C@H]4[C@@]3(C)CCC[C@@]4(C)C(=O)O)(C/C1=N/O)C2
16 | > 200 µM | C[C@@]12CC[C@@H]3[C@@](CC[C@H]4[C@@]3(C)CCC[C@@]4(C)C(=O)O)(CC1=O)C2 [ISOSTEVIOL]
17 | 96.5 µM | COC(=O)[C@]1(C)CCC[C@@]2(C)[C@@H]3CC[C@@]4(C)C[C@]3(CC[C@@H]21)[C@H](CO)[C@H]4O

Row | IC50 | SMILES
18 | > 200 µM | CCOC(=O)[C@]1(C)CCC[C@@]2(C)[C@@H]3CC[C@@]4(C)C[C@]3(CC[C@@H]21)[C@H](COC(C)=O)C4=O
19 | 83.2 µM | C[C@]12CC[C@@H]3[C@](CC[C@H]4[C@@]3(C)CCC[C@@]4(C)C(=O)O)(C1)c1c2[nH]c2ccccc12
20 | 114 µM | CC(C)(C)OC(=O)[C@]1(C)CCC[C@@]2(C)[C@@H]3CC[C@@]4(C)C[C@]3(CC[C@@H]21)[C@H](CO)[C@H]4O
21 | > 200 µM | C[C@@]12CC[C@@H]3[C@@](CC[C@H]4[C@@]3(C)CCC[C@@]4(C)C(=O)O)(C[C@@H]1N)C2
22 | > 200 µM | C[C@]12CC[C@H]3[C@]4(C)CCC[C@@](C)(C(=O)OCc5ccccc5)[C@H]4CC[C@@]3(C1)[C@H](CO)[C@H]2O
23 | 85.4 µM | CCCOC(=O)[C@]1(C)CCC[C@@]2(C)[C@@H]3CC[C@@]4(C)C[C@]3(CC[C@@H]21)[C@H](CO)[C@H]4O
24 | > 200 µM | C[C@]12CC[C@H]3[C@]4(C)CCC[C@@](C)(C(=O)OCCO)[C@H]4CC[C@@]3(C1)[C@H](CO)[C@H]2O
25 | 86.2 µM | CCOC(=O)[C@]1(C)CCC[C@@]2(C)[C@@H]3CC[C@@]4(C)C[C@]3(CC[C@@H]21)[C@H](CO)[C@H]4O
26 | 114 µM | CCN[C@H]1C[C@]23CC[C@H]4[C@@](C)(CCC[C@@]4(C)C(=O)OCC)[C@@H]2CC[C@@]1(C)C3
27 | > 200 µM | C=CC(=O)O[C@@H]1C[C@]23CC[C@H]4[C@@](C)(CCC[C@@]4(C)C(=O)OCC)[C@@H]2CC[C@@]1(C)C3
28 | 97.2 µM | CC(C)OC(=O)[C@]1(C)CCC[C@@]2(C)[C@@H]3CC[C@@]4(C)C[C@]3(CC[C@@H]21)[C@H](CO)[C@H]4O
29 | > 200 µM | C=C1C(=O)[C@@]2(C)CC[C@@H]3[C@]1(CC[C@H]1[C@@]3(C)CCC[C@@]1(C)C(=O)OCC)C2
30 | 81.6 µM | C[C@@]12CC[C@@H]3[C@@](CC[C@H]4[C@@]3(C)CCC[C@@]4(C)C(=O)O)(CC(=O)N1)C2 [ISOSTEVIOL LACTAM]
31 | 112 µM | CCOC(=O)[C@]1(C)CCC[C@@]2(C)[C@@H]3CC[C@@]4(C)C[C@]3(CC[C@@H]21)[C@H](COC(=O)c1ccccc1)[C@H]4O
32 | 132 µM | CCOC(=O)[C@]1(C)CCC[C@@]2(C)[C@@H]3CC[C@@]4(C)C[C@]3(CC[C@@H]21)C[C@H]4O
33 | 149 µM | C[C@]12CC[C@H]3[C@]4(C)CCC[C@@](C)(C(=O)O)[C@H]4CC[C@@]3(C1)[C@H](CO)[C@H]2O
34 | 132 µM | CCOC(=O)[C@]1(C)CCC[C@@]2(C)[C@@H]3CC[C@@]4(C)C[C@]3(CC[C@@H]21)[C@H](COC(C)=O)[C@H]4O
